Most compounds without a hit are left out; they make up all but 4.7% or so of the library.
aSyn 5UTR inh: MLPCN primary screen, SNCA 5' untranslated region | alpha-synuclein 5'UTR reporter, inhibitor activity | inhibition, % (tested at 7.5 µM) | actives 0.82% (n = 300,000) | AID 1813, 2009; in the data active means inhibition above about 60%; inconclusive means no clear call, values can overlap the other calls;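 further: H4 neuroglioblastoma cells stably carrying SNCA 5'UTR luciferase fusion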
IMP-1 inhibitor: IMP-1 metallo-beta-lactamase inhibitors, primary screen, biochemical, epi-absorbance readout, Pseudomonas aeruginosa enzyme. purified IMP-1, nitrocefin hydrolysis, epi-absorbance fluorescence. actives 0.45% (n = 290,000). inhibition, % at 5.6 µM. metallo-beta-lactamase IMP-1 (Pseudomonas aeruginosa);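 active means inhibition above the mean plus 3 SD of all compounds in the same screening run, cut at about 4.5% in these data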
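System: Purified recombinant IMP-1 metallo-beta-lactamase enzyme | Measured by: Fluorescence quenching readout, ex 480/em 530 nm | Replication: Singlicate | Incubation: 15 min preincubation plus 25 min reaction at 25 °C | Evaluation: Percent inhibition from optical density relative to buffer-blank wells | Benchmarks: DMSO with and without IMP-1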
697 NFkB inh: inhibitors of PMA/ionomycin-induced NF-kB reporter, 697 cells, primary screen, B-cell NF-kB inhibitor project, cell-based, luminescence, uHTS; 697 B-cell NF-kB luciferase reporter, 16 h; inhibition, % at 4 µM; actives 0.33% (n = 330,000); AID 435022, 2010; in the data active means inhibition above about 35%
Mdm2 MdmX PPI: inhibitors of human Mdm2-MdmX association, primary screen, cell-based, luminescence, split luciferase, SaOS-2, uHTS | Protein Mdm4 (Homo sapiens) + E3 ubiquitin-protein ligase Mdm2 (Homo sapiens), … | SaOS-2 split-luciferase Mdm2/MdmX complementation | inhibition, % at 8 µM | actives 3% (n = 330,000) | AID 485346, 2010;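 active means inhibition of at least 50% at 8 µM in the primary screen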
Target sequence (O15151 whole entry, looked up): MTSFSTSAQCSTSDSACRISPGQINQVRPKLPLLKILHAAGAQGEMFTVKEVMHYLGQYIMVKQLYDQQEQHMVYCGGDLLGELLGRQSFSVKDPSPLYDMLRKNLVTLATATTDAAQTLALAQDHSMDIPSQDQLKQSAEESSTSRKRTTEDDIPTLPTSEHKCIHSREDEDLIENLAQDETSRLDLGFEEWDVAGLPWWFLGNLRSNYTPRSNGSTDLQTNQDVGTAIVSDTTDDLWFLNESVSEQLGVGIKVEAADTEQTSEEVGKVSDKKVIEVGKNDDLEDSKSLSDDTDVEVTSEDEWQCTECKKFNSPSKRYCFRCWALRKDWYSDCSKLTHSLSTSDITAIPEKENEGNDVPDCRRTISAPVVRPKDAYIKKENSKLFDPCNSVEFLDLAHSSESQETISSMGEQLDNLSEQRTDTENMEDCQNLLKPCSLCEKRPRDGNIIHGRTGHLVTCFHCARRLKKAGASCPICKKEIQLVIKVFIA
Target sequence (Q00987 whole entry, looked up): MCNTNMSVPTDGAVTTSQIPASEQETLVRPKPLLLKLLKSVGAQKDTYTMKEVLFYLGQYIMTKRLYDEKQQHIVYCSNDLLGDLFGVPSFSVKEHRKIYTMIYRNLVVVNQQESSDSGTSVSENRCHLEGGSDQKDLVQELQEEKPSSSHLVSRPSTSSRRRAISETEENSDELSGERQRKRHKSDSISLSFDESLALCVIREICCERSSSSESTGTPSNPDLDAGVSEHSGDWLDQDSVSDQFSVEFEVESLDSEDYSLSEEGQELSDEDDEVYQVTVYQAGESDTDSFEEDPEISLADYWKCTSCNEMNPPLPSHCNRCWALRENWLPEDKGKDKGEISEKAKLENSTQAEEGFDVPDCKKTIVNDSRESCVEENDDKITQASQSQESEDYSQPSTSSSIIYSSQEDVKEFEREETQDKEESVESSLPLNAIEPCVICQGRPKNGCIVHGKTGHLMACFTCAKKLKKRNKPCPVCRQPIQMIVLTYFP
Jurkat NFkB inh: inhibitors of induced NF-kB luciferase reporter, primary screen, TCR NF-kB activation inhibitor project, cell-based, luminescence, uHTS; Jurkat, PMA/ionomycin-induced NF-kB luciferase reporter; inhibition, % at 4 µM; actives 0.53% (n = 330,000); in the data active means inhibition above about 50%
VIM-2 inh: VIM-2 metallo-beta-lactamase inhibitors, primary screen, biochemical, epi-absorbance readout, Pseudomonas aeruginosa enzyme | purified VIM-2, nitrocefin hydrolysis, epi-absorbance fluorescence | inhibition, % at 5.6 µM | actives 0.89% (n = 290,000);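 active means inhibition above the mean of all tested compounds plus 3 SD, cutoff set per screening run, cut at about 7.5% in these data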;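 further: red hydrolysis product quenches plate fluorescence so inhibitors raise well fluorescence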
Mdm2 MdmX conf: Mdm2-MdmX complex disruptors, retested hits, confirmation, luminescence, single concentration; actives 55% (n = 10,000); shares compounds with Mdm2 MdmX PPI; inhibition, % at 8 µM; Mdm2-MdmX binding, luminescent assay; in the data active means inhibition above about 40%
FLuc counter: full-length luciferase signal inhibition, confirmation, counter-screen for Mdm2/MdmX interaction inhibitor project, cell-based, single concentration, SaOS-2. shares compounds with Mdm2 MdmX PPI. SaOS-2 full-length luciferase counterscreen, luminescence. AID 504607, 2011. inhibition, % at 8 µM. actives 77% (n = 6,200);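 active means mean inhibition at 8 µM reaching about 37%, which flags the compound as non-specific, limit read from the data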;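 further: p53-null SaOS-2 cells with luciferase driven by a doxycycline-inducible promoter; compound on cells about two nights before reading with doxycycline added after day one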
Of the large screens only hits and unclear results are named; the others gave an inactive call (follow-up assays come after a bar, where shown).

Cc1cccc(-c2n[nH]c(=S)n2Cc2ccccc2)c1	none
CN(C)c1ccc(C2/C(=C(/O)c3ccc(Br)cc3)C(=O)C(=O)N2C)cc1 (configuration not stated)	none
C=CCOc1ccc(Oc2cc(C)nc(SC)n2)nn1	none
O=[N+]([O-])c1ccc(CSc2nc3ncc(Br)cc3[nH]2)cc1	none
CC(CCc1ccccc1)NC(=O)CCNS(=O)(=O)c1ccccc1C(F)(F)F (configuration not stated)	none (no result: aSyn 5UTR inh, IMP-1 inhibitor, VIM-2 inh)
c1ccc(CN2CCC(Nc3nc(-c4ccccc4)nc4ccccc34)CC2)cc1	aSyn 5UTR inh 72.0, Mdm2 MdmX PPI 83.1 | Mdm2 MdmX conf inactive | FLuc counter 84.9
O=C1C=C(c2ccccc2)C[C@H](c2cccs2)[C@H]1n1nnc([N+](=O)[O-])n1	aSyn 5UTR inh 88, Mdm2 MdmX PPI 71 | Mdm2 MdmX conf 57 | FLuc counter 60
O=C(COC(=O)CN1C(=O)c2ccccc2C1=O)NC1CCCCC1	none
O=S(=O)(/C(=C/c1ccc(C(F)(F)F)cc1)c1nc2ccccc2[nH]1)c1ccccc1	none (no result: 697 NFkB inh, Mdm2 MdmX PPI, Jurkat NFkB inh)
O=c1nc(N/N=C/c2ccccn2)cn[nH]1	none
OC(CNCC1CCCO1)COc1ccc(OCC(O)CNCC2CCCO2)cc1 (configuration not stated)	none
CC#CC[N+](C)(C)CCCCCCCCCC	none
COC(=O)c1c(NC(=O)CSc2ncnc3c2cnn3-c2ccccc2Cl)sc2c1CCCC2	Mdm2 MdmX PPI 53 | Mdm2 MdmX conf inactive
C[C@]12CCC3c4ccc(O)cc4CCC3C1CC/C2=N\N (some centres not stated)	none (no result: IMP-1 inhibitor, VIM-2 inh)
Cc1c(Cl)cccc1N/C(SCC(=O)N1CCCCCC1)=C(/C#N)c1nc2ccccc2s1	Mdm2 MdmX PPI 91 | Mdm2 MdmX conf 66 | FLuc counter inactive
O=C(CSc1nc2ccsc2c(=O)n1CC1CCC(C(=O)O)CC1)c1ccc(F)cc1 (configuration not stated)	none
CC(C)(C)c1ccc(C(=O)NCCCN2CCN(CCCNC(=O)c3ccc(C(C)(C)C)cc3)CC2)cc1	Mdm2 MdmX PPI 95 | Mdm2 MdmX conf 95 | FLuc counter 57
COc1ccc(NS(=O)(=O)c2cc(C)ccc2C)cc1	none
COC(=O)c1c(C)[nH]c(C(=O)OCC(=O)N(CC(C)C)c2c(N)n(Cc3ccccc3)c(=O)[nH]c2=O)c1C	none (no result: IMP-1 inhibitor, VIM-2 inh)
Cc1oc(-c2cccc(Cl)c2)nc1CSc1nc2c(c(=O)[nH]1)CCC2	none
Cc1sc(N)nc1-c1c(C)n(C)c2ccccc12	none
COC(=O)c1ccc(COc2ccc(-c3nnn(CC(N)=O)n3)cc2)cc1	Mdm2 MdmX PPI 56 | Mdm2 MdmX conf inactive
Cc1cc(NC(=O)CCCSc2nc(-c3ccco3)cc(C(F)(F)F)n2)n(-c2ccccc2)n1	none
COc1ccc(C2(C)NC(=O)N(CC3CCCCC3)C2=O)cc1 (configuration not stated)	none
CC(C)c1ccc(/C=C(\c2nc3ccccc3[nH]2)S(=O)(=O)c2ccccc2)cc1	Mdm2 MdmX PPI 100 | Mdm2 MdmX conf 100 | FLuc counter 53
Cc1nc2sccn2c(=O)c1S(=O)(=O)N1CCN(c2cccc(Cl)c2)CC1	none
CCN(CC)CCCn1c2c(c(SCC(=O)Nc3nccs3)nc1=O)CCC2	none (no result: IMP-1 inhibitor, VIM-2 inh)
Cn1nnc2c[n+](CC(=O)c3ccc4ccccc4c3)cc(Br)c21	Mdm2 MdmX PPI 65 | Mdm2 MdmX conf inactive | FLuc counter 63
CCC(=O)OCC(=O)c1c(N)n(Cc2ccccc2)c(=O)n(C)c1=O	none
CC(C)[C@H](NC(=O)c1ccccc1Cl)C(=O)Nc1nc(-c2ccccn2)cs1	aSyn 5UTR inh 64, Mdm2 MdmX PPI 64 | Mdm2 MdmX conf 53 | FLuc counter inactive
COc1ccc(C(=O)c2nccc3cc(OC)c(OC)cc23)cc1OC	none (no result: aSyn 5UTR inh, IMP-1 inhibitor, VIM-2 inh)
COC(=O)C1=C(C)N(c2cc(C)cc(C)c2)/C(=C/c2ccc(O)cc2)C1=O	none
O=c1[nH]c(CCl)nc2cc(-c3ccc(F)cc3)sc12	Mdm2 MdmX PPI 94.3 | Mdm2 MdmX conf inactive
NCCN1CCN(CC(=O)N2c3ccccc3C(=O)Nc3cccnc32)CC1	none (no result: IMP-1 inhibitor, VIM-2 inh)
CC(=O)N1CCC(=NNC(=O)c2cc3ccccc3cc2O)CC1	Mdm2 MdmX PPI 62 | Mdm2 MdmX conf 51 | FLuc counter 58
CC(C)c1cccc(O)c(=O)c1	Mdm2 MdmX PPI 86 | Mdm2 MdmX conf 74 | FLuc counter inactive
Cc1cccc(NC2=Nc3ccccc3N3C2=Nc2c(c(C)nn2-c2ccccc2)C3c2ccc(O)c(O)c2)c1 (configuration not stated)	Mdm2 MdmX PPI 78 | Mdm2 MdmX conf inactive | FLuc counter 50
CN1Cc2c(N3CCOCC3)nc3sc(C#N)c(N)c3c2CC1(C)C	none
Oc1ccc(Br)cc1-c1cc(-c2ccc(Cl)cc2)n[nH]1	Mdm2 MdmX PPI 85 | Mdm2 MdmX conf inactive | FLuc counter inactive
COc1cc([C@@H]2c3cc4c(cc3[C@@H](O[C@@H]3O[C@@H]5CO[C@@H](C)O[C@H]5[C@H](O)[C@H]3O)[C@H]3COC(=O)[C@H]23)OCO4)cc(OC)c1O	Mdm2 MdmX PPI 78 (no result: IMP-1 inhibitor, VIM-2 inh) | Mdm2 MdmX conf 60 | FLuc counter inactive
CCN1CCN(/C=N/c2nc3c(s2)CCCC3)CC1	aSyn 5UTR inh 66, Mdm2 MdmX PPI 57 | Mdm2 MdmX conf 73 | FLuc counter 91

Screens deposited in PubChem by several laboratories.
